From ChEMBL document CHEMBL4825756, “New Design Rules for Developing Potent Cell-Active Inhibitors of the Nucleosome Remodeling Factor (NURF) via BPTF Bromodomain Inhibition” (J Med Chem, 2021)
Values belong to the molecule of their own block, whether it stands above or below them. Activity calls are given as the source filed them. The rule behind the calls is not given here.

Key:
[1] = biological target: T1, Bromodomain-containing protein 4 (Homo sapiens, UniProt O60885); assay: Inhibition of HIS9-tagged BRD4 (unknown origin) expressed in Escherichia coli BL21 (DE3) cells incubated for 30 mins by AlphaScreen assay
EpH4 [2] = assay: Upregulation of sfn mRNA in mouse EpH4 cells at 5 uM after 24 hrs by qRT-PCR analysis; type: functional, cell-based
How it was run: (§1)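 Murine Eph4 mammary epithelial cells were treated at 5 μM for 24 h and harvested in trizol. Transcripts were quantified by SYBR Green qPCR. Group differences were tested by one-way ANOVA at p<0.05.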

EpH4 [3] = assay: Upregulation of sprr1a mRNA in mouse EpH4 cells at 5 uM after 24 hrs by qRT-PCR analysis; type: functional, cell-based; how it was run: as §1
4T1 [4] = assay: Growth inhibition of mouse 4T1 cells BPTF knock down assessed as reduction cell viability 15 uM in presence of doxorubicin incubated for 4 days by MTS assay relative to control; type: functional, cell-based; conditions: time 4.0 day
How it was run: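 4T1 cells with shRNA BPTF knockdown, grown in DMEM with 10% FBS, 2 mM glutamine and pen-strep, were seeded at 4000/well and allowed to adhere overnight. They were treated 4 days in complete medium with one of three inhibitor doses chosen from toxicity curves, combined with 50 nM doxorubicin. MTS absorbance was read at 490 nm. Fraction survival was set against untreated cells (1.0) and blank (0.0).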

EpH4 [5] = assay: Upregulation of Myc mRNA in mouse EpH4 cells at 5 uM after 24 hrs by qRT-PCR analysis; type: functional, cell-based; how it was run: as §1
[6] = biological target: Nucleosome-remodeling factor subunit BPTF (Homo sapiens, UniProt Q12830); assay: Binding affinity to 5FW-labeled BPTF (unknown origin) expressed in Escherichia coli BL21 (DE3) cells by PrOF NMR analysis
[7] = biological target: T2, Histone acetyltransferase KAT2B (Homo sapiens, UniProt Q92831); assay: Binding affinity to PCAF (unknown origin) by BROMOscan method
Target sequence in this assay (Q92831 whole entry): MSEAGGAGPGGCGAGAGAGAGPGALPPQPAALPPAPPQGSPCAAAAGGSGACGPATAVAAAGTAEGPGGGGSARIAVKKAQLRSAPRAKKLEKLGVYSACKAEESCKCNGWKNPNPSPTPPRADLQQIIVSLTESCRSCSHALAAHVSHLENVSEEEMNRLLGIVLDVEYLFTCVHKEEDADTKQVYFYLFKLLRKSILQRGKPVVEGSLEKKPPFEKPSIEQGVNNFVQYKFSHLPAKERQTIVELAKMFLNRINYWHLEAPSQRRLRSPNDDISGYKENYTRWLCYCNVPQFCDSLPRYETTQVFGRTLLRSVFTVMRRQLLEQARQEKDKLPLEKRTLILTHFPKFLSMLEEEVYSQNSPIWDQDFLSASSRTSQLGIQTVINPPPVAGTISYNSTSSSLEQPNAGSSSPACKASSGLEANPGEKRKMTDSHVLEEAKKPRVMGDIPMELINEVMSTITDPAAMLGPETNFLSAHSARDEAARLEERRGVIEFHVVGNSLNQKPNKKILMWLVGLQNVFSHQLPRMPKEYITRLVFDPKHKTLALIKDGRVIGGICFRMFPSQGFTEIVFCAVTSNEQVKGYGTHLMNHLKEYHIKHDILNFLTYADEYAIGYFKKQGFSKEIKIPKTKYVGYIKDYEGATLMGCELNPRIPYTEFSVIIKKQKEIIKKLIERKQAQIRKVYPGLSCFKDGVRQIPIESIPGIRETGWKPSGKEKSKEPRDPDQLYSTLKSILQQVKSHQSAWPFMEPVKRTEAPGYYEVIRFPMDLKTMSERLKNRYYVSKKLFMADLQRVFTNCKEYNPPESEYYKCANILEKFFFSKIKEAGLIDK

[8] = biological target: T3, Bromodomain-containing protein 9 (Homo sapiens, UniProt Q9H8M2); assay: Binding affinity to BRD9 (unknown origin) by BROMOscan method
T3 sequence (Q9H8M2 whole entry): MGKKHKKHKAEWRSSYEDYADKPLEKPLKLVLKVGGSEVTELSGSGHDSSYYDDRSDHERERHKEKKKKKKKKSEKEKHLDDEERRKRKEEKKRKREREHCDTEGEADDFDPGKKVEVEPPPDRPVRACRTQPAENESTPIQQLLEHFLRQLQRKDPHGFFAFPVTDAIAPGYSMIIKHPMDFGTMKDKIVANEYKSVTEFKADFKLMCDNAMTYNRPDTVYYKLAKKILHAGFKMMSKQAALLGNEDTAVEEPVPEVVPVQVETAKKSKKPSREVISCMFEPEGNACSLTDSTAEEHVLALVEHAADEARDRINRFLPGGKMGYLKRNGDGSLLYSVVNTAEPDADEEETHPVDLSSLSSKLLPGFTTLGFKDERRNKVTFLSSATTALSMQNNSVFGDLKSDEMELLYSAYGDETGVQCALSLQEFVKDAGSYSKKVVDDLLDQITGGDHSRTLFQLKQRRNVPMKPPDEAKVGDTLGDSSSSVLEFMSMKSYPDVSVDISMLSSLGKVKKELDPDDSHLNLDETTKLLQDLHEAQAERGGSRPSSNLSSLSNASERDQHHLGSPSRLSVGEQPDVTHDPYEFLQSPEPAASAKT

4T1 [9] = assay: Growth inhibition of mouse 4T1 cells assessed as reduction cell viability 5 to 15 uM in presence of doxorubicin incubated for 4 days by MTS assay relative to control; type: functional, cell-based; conditions: dose 5-15 µM, time 4.0 day
How it was run: (§2)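 Mouse 4T1 breast cancer cells in DMEM with 10% FBS, 2 mM glutamine and penicillin-streptomycin, 4000 cells/well, adhered overnight. Three inhibitor doses, chosen from toxicity curves, given for 4 days alone or with 50 nM doxorubicin, also in shRNA BPTF-knockdown cells. MTS absorbance read at 490 nm; fraction survival scaled to untreated cells (1.0) and blank (0.0); N=3, mean ± SEM.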

[10] = biological target: T1, Bromodomain-containing protein 4; assay: Binding affinity to BRD4 BD1 (unknown origin) by BROMOscan method
[11] = biological target: Chromatin remodeling regulator CECR2 (Homo sapiens) (UniProt Q9BXF3); assay: Inhibition of CECR2 (unknown origin) at 140 nM by BROMOscan method relative to control
[12] = biological target: Histone acetyltransferase KAT2A (Homo sapiens) (UniProt Q92830); assay: Inhibition of GCN5L2 (unknown origin) at 140 nM by BROMOscan method relative to control
[13] = biological target: T2, Histone acetyltransferase KAT2B; assay: Binding affinity to 5FW-labeled PCAF (unknown origin) expressed in Escherichia coli BL21 (DE3) cells at 7.4 to 200 uM by PrOF NMR analysis; conditions: dose 7.4-200 µM
How it was run: (§3)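 Protein-observed 19F NMR with 5-fluorotryptophan-labelled protein. Each ligand is titrated and the change in chemical shift relative to a control sample is plotted against ligand concentration to give a binding isotherm. Kd is taken from a fit to the quadratic binding equation, which uses total ligand and total protein concentrations.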
Target sequence in this assay (Q92831 whole entry, looked up): as the sequence (Q92831 whole entry) above

[14] = biological target: Chromatin remodeling regulator CECR2 (Homo sapiens) (UniProt Q9BXF3); assay: Binding affinity to 5FW-labeled CECR2 (unknown origin) expressed in Escherichia coli BL21 (DE3) cells at 7.4 to 200 uM by PrOF NMR analysis; conditions: dose 7.4-200 µM; how it was run: as §3
4T1 [15] = assay: Growth inhibition of mouse 4T1 cells assessed as reduction cell viability 2.5 to 8 uM in presence of doxorubicin incubated for 4 days by MTS assay relative to control; type: functional, cell-based; conditions: dose 2.5-8 µM, time 4.0 day; how it was run: as §2

Sequence of Chromatin remodeling regulator CECR2 (Homo sapiens) (Q9BXF3 whole entry, looked up): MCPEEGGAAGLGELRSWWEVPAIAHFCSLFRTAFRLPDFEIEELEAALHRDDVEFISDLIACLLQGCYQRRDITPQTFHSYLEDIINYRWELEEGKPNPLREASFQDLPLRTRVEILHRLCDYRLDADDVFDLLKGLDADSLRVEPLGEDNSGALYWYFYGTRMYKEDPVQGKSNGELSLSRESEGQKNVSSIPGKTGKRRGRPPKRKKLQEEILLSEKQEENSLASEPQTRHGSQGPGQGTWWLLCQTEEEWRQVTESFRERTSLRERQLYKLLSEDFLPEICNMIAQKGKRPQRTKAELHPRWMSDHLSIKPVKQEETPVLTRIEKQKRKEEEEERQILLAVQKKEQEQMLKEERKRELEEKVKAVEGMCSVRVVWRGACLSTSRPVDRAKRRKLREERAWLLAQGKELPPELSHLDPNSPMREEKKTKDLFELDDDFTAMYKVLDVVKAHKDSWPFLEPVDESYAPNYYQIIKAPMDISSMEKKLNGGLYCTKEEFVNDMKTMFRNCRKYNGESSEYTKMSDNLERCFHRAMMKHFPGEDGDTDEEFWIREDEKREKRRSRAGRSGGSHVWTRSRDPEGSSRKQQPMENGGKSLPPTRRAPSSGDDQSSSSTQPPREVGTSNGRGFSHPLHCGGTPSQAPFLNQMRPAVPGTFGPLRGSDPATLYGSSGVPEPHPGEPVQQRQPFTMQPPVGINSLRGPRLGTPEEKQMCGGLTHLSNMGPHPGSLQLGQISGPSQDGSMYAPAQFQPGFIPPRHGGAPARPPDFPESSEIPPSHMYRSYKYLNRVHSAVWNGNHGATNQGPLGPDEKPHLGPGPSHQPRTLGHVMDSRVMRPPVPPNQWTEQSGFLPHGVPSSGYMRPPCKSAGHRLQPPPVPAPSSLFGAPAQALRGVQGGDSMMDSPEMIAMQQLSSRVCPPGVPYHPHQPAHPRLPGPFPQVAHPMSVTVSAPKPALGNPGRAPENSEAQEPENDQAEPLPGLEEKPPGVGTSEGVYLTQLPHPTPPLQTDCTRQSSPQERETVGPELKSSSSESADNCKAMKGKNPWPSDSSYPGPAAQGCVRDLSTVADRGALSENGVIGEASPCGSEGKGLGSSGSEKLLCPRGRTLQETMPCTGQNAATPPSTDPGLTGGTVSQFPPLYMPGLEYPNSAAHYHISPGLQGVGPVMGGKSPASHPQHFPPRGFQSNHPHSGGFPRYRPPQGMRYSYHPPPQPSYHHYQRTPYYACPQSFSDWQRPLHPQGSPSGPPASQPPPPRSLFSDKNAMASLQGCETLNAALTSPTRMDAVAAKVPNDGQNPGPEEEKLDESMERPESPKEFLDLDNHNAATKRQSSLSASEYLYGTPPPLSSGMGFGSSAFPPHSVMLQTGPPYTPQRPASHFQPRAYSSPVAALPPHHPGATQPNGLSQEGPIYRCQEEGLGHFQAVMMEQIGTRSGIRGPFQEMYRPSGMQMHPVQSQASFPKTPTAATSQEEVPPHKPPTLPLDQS
Sequence of Histone acetyltransferase KAT2A (Homo sapiens) (Q92830 2-837 limits assumed): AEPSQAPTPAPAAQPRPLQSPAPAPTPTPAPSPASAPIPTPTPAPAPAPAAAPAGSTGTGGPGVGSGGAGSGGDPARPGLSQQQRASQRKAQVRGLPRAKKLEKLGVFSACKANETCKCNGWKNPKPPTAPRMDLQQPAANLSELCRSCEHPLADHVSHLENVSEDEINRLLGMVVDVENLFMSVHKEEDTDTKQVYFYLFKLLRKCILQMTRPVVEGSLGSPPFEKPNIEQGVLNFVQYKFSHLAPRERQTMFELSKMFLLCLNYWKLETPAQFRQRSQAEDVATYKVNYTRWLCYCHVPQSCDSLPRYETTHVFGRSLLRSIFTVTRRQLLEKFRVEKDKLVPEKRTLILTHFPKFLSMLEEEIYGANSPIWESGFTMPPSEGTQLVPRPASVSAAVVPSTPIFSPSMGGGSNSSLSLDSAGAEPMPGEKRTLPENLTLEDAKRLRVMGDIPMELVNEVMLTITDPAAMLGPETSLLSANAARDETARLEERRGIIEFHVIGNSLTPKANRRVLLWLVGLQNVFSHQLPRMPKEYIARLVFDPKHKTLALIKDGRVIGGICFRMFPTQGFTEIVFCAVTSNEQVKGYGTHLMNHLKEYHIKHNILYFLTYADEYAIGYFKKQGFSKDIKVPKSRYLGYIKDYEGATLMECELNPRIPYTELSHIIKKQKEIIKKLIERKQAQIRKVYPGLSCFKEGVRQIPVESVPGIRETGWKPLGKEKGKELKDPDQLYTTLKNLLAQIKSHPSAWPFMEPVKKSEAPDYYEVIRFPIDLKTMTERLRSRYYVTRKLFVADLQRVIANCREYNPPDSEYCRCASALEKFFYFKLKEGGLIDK

IC50 [1]: Not Active
Structure (SMILES): CC(C)n1ncc(Nc2ccc(CN)cc2)c(Cl)c1=O

Structure (SMILES): COC(=O)c1cccc(NC(=O)N[C@H]2CCN(c3ccnc(Nc4ccc(F)cc4)n3)C2)c1
Activity (EpH4 [2]): inactive
Activity (EpH4 [3]): inactive
growth inhibition (GI) (4T1 [4]): Active
Activity (EpH4 [5]): inactive

Kd [6]: 120000 nM
Structure (SMILES): CN(C)CCCOc1ccc(-c2cc(NCCCn3cccn3)nc(S(C)(=O)=O)n2)cc1

Structure (SMILES): Cn1ncc(Nc2ccc(CCN)cc2)c(Br)c1=O
Kd [7]: 14 nM
Kd [8]: 0.24 nM

Kd [7]: 370 nM
Kd [8]: 230 nM
Structure (SMILES): CN(C)CCCc1ccc(Nc2cnn(C)c(=O)c2Cl)cc1

Structure (SMILES): CN(C)CCc1ccc(Nc2cnn(C)c(=O)c2Cl)cc1
Activity (EpH4 [2]): Active
Activity (EpH4 [3]): inactive
growth inhibition (GI) (4T1 [9]): Active
Activity (EpH4 [5]): inactive

Structure (SMILES): Cn1ncc(Nc2ccc(CCN)cc2)c(Cl)c1=O
Kd [10]: 2200 nM
inhibition [11]: Active
IC50 ([1]; read-out: IC50): 31000 nM
inhibition [12]: Active
Activity [13]: Active
Activity [14]: Active
growth inhibition (GI) (4T1 [15]): Active
